Data as given in ChEMBL document CHEMBL1131041 (J Med Chem, 1998).

Key:
[1] = target: T1, Delta-type opioid receptor (Rattus norvegicus, UniProt P33533); assay: Displacement of [3H]DADLE from morphine-insensitive Opioid receptor delta 1 (presence of 50 nM morphine) of rat brain membranes; type: cell membranes, Membrane
How it was run: (§1)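 Rat brain membranes pretreated with (+)-trans-[…], labelled with 2.0 nM [3H]DADLE, plus 50 nM morphine (δcx-2) or 300 nM DELT-II (δcx-1). Incubation 4–6 h at 25 °C in 10 mM Tris-HCl pH 7.4 with 100 mM NaCl, 3 mM MnCl2, 2 μM GTP, 5 mM 2-mercaptoethanol and protease inhibitors. 8–10 concentrations, twice.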

[2] = organism: Cavia porcellus; assay: (§2) Partial agonist activity expressed as inhibition of contraction of guinea pig ileal longitudinal muscle myenteric plexus (GPI) at 1 uM conc.; type: functional, Muscle tissue
How it was run: (§3)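 Agonist action on electrically driven tissues at 37 °C: GPI (1 g tension, 0.4-ms pulses) and Mg-free MVD (0.5 g, 2-ms pulses), 0.1 Hz. Percent inhibition of contraction height read 10 min after 1 μM compound; for stronger agonists, IC50 from concentration–response curves (2–4 tissues, nonlinear least squares). Selectivity = GPI IC50/MVD IC50.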

[3] = target: Delta-type opioid receptor (Mus musculus) (UniProt P32300); assay: Displacement of DPDPE from Opioid receptor delta 1 of mouse vas deferens (MVD)smooth muscle
Chain of Delta-type opioid receptor (Mus musculus) (P32300 whole entry): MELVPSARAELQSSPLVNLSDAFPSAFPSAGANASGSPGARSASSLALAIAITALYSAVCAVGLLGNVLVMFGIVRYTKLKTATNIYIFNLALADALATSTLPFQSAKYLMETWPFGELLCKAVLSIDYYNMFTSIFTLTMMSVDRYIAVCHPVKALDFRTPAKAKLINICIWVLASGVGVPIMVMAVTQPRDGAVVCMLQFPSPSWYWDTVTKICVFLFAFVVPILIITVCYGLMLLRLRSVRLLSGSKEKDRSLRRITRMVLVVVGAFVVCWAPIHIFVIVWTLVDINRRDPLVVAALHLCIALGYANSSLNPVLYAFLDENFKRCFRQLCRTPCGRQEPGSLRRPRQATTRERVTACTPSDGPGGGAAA
How it was run: (§4)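 Mouse vas deferens (male ICR, 25–40 g) in Mg-free oxygenated Krebs at 37 °C, 0.5 g tension; transmural 0.1 Hz, 2-ms pulses, supramaximal voltage. Control DPDPE curve first; then 1 μM compound 30 min, 30 min wash, cumulative DPDPE curve (3-min steps) repeated. IC50 ratio = shifted/control IC50; Ke = [antagonist]/(ratio − 1); n ≥ 3.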

[4] = organism: Mus musculus; assay: (§5) Partial agonist activity expressed as inhibition of contraction of mouse vas deferens (MVD) smooth muscle at 1 uM conc.; type: functional, Muscle tissue; how it was run: as §3
[5] = target: T1, Delta-type opioid receptor; assay: Displacement of [3H]DADLE from morphine-sensitive Opioid receptor delta 1 (presence of 300 nM DELT-II) of rat brain membranes; type: cell membranes, Membrane; how it was run: as §1
[6] = organism: Cavia porcellus; assay: Binding affinity of compound was measured on electrically stimulated guinea pig ileal longitudinal muscle myenteric plexus (GPI) preparation using PL017 as standard antagonist; type: functional; settings: Muscle tissue
How it was run: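 Electrically stimulated guinea pig ileum longitudinal muscle–myenteric plexus (male Hartley, 250–500 g) in oxygenated Krebs at 37 °C, 1 g tension; 0.1 Hz, 0.4-ms pulses. Tissue preincubated 30 min with 1 μM compound, washed 30 min, then cumulative PL-017 curve repeated. Ke = [antagonist]/(IC50 ratio − 1); n ≥ 3.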

[7] = target: T2, Kappa-type opioid receptor (Cavia porcellus, UniProt P41144); assay: Displacement of [3H]U-69593 from Opioid receptor kappa 1 of guinea pig brain membranes (pretreated with BIT and FIT to block mu and delta sites)
T2 sequence (P41144 whole entry): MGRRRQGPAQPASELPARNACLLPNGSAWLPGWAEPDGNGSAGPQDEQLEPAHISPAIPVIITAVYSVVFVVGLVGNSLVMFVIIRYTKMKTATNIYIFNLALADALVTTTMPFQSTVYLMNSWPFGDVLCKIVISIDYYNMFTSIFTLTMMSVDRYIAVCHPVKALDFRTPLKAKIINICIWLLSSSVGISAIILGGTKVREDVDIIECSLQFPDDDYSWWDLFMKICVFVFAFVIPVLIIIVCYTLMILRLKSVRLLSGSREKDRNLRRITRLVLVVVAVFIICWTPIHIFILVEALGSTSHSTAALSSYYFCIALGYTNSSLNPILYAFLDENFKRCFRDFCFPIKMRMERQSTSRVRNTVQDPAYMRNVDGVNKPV
How it was run: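 Guinea pig brain membranes pretreated with BIT and FIT, labelled with [3H]U69,593. Incubation 4–6 h at 25 °C in 50 mM Tris-HCl pH 7.4 with protease inhibitors and 1 μg/mL captopril. Nonspecific binding with 1 μM U69,593. 8–10 concentrations, twice.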

[8] = target: T2, Kappa-type opioid receptor; assay: Displacement of [125I]OXY from Opioid receptor kappa 2b of guinea pig brain membranes (pretreated with BIT(mu) and FIT(delta) and in the presence of (-)U50,488)
How it was run: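 Guinea pig brain membranes depleted of μ/δ sites by BIT and FIT, labelled with 0.01 nM [125I]IOXY in presence of 5 μM (−)U50,488. Incubation 4–6 h at 4 °C in 50 mM Tris-HCl pH 7.4 with 10 mM NaCl, protease inhibitors and 1 μg/mL captopril.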

[9] = target: T1, Delta-type opioid receptor; assay: Displacement of [3H]DADLE from Opioid receptor delta 1 of rat brain membranes (DAMGO quenching mu receptor); type: cell membranes, Membrane
How it was run: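 Rat brain membranes labelled with [3H]DADLE. Incubation 3–4 h at 25 °C in 10 mM Tris-HCl pH 7.4 with 100 mM choline chloride, 3 mM MnCl2, 100 nM DAMGO (μ block) and protease inhibitors. Levallorphan 20 μM for nonspecific binding. 8–10 concentrations, duplicate runs.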

[10] = Relative affinity for guinea pig kappa1 and rat delta receptors
[11] = target: Opioid receptors; mu & delta (Homo sapiens) (UniProt P41143+P35372); assay: IC50 selectivity for mu receptor of guinea pig Ileum (GPI) and delta receptor of delta opioid receptor of mouse vas deferens (MVD) smooth muscle preparation; type: tissue-based; how it was run: as §3
Chain of Opioid receptors; mu & delta (Homo sapiens) (P35372 whole entry, looked up): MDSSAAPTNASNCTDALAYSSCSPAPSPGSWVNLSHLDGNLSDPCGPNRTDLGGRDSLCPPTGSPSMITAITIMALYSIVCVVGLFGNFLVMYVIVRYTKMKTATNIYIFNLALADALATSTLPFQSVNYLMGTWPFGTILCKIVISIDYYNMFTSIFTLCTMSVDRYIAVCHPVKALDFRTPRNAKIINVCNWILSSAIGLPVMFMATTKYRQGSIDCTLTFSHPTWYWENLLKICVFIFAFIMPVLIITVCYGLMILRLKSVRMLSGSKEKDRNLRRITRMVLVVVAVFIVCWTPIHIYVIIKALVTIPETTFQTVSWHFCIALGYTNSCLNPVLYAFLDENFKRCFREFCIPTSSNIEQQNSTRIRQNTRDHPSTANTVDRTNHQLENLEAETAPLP
Chain of Opioid receptors; mu & delta (Homo sapiens) (P41143 whole entry, looked up): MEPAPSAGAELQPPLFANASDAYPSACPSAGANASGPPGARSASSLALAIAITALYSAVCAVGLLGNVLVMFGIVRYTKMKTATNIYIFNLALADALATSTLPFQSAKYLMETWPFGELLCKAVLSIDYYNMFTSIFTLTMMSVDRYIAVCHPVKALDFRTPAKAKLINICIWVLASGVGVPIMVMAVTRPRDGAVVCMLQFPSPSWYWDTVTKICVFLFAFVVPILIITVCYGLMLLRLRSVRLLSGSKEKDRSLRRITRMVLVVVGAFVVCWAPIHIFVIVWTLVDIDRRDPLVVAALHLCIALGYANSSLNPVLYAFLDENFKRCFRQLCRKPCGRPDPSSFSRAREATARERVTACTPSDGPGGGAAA

[12] = organism: Mus musculus; assay: as §5; type: functional, organism-based; settings: Muscle tissue; how it was run: as §3
[13] = organism: Cavia porcellus; assay: as §2; type: functional, organism-based; settings: Muscle tissue; how it was run: as §3
[14] = target: Opioid receptors; mu & delta (Rattus norvegicus) (UniProt P33533+P33535); assay: Relative affinity for mu and delta receptors in rat brain membranes; type: cell membranes
Chain of Opioid receptors; mu & delta (Rattus norvegicus) (P33533 whole entry, looked up): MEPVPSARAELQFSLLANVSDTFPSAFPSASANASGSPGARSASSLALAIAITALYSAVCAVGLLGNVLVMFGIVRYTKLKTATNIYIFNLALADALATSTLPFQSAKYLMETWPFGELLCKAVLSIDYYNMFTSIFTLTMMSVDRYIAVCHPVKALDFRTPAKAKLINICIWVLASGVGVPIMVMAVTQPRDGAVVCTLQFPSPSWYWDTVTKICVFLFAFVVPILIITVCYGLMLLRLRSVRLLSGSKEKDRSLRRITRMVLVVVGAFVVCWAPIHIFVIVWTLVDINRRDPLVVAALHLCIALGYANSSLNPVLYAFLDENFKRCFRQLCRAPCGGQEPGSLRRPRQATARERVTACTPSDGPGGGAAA
Chain of Opioid receptors; mu & delta (Rattus norvegicus) (P33535 whole entry, looked up): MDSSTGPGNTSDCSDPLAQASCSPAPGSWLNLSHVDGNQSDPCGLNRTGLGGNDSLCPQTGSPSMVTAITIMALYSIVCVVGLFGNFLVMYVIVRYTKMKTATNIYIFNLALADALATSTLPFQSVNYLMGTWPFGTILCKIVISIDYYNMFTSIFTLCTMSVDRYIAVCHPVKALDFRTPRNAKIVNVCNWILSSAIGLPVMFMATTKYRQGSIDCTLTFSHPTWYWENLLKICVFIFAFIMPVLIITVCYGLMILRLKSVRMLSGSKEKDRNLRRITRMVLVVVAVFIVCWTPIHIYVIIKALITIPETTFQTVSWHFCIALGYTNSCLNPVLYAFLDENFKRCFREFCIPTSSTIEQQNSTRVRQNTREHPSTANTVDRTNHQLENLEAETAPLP

[15] = target: Delta-type opioid receptor (Mus musculus) (UniProt P32300); assay: Displacement of DPDPE from Opioid receptor delta 1 of mouse vas deferens (MVD) smooth muscle; how it was run: as §4
[16] = target: Mu-type opioid receptor (Rattus norvegicus, UniProt P33535); assay: Displacement of [3H]DAMGO from Opioid receptor mu 1 of rat brain membranes; type: cell membranes, Membrane
Chain of Mu-type opioid receptor (P33535 whole entry): as the sequence (P33535 whole entry, looked up) above
How it was run: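 Rat brain membranes labelled with [3H]DAMGO. Incubation 4 h at 25 °C in 50 mM Tris-HCl pH 7.4 with protease inhibitor cocktail. Nonspecific binding defined with 20 μM levallorphan. 8–10 test concentrations, run twice; IC50 and slope factor derived.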

[17] = target: Mu-type opioid receptor (Mus musculus) (UniProt P42866); assay: Compound was tested for antagonist activity against Opioid receptor mu 1 on electrically stimulated guinea pig ileal longitudinal muscle myenteric plexus (GPI) using PL017 as antagonist ligand. IC50 ratio = IC50(agonist)/IC50 (control); type: functional; settings: Cavia porcellus; target entry is the homologue from another species
Chain of Mu-type opioid receptor (Mus musculus) (P42866 whole entry): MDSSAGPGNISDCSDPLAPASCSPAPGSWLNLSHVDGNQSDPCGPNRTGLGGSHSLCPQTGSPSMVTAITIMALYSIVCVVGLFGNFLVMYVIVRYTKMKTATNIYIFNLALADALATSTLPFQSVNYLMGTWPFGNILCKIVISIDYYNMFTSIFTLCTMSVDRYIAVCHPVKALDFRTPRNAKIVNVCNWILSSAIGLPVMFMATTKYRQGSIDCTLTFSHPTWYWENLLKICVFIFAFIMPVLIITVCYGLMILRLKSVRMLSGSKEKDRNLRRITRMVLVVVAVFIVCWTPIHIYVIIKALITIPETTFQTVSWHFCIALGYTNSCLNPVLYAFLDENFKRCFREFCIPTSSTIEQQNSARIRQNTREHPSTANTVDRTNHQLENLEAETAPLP
How it was run: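 Guinea pig ileum longitudinal muscle–myenteric plexus (male Hartley, 250–500 g) in oxygenated Krebs at 37 °C, 1 g tension; 0.1 Hz, 0.4-ms pulses, supramaximal voltage. Control PL-017 curve first; 1 μM compound 30 min, 30 min wash, cumulative PL-017 curve repeated. IC50 ratio = antagonized/unantagonized IC50; n ≥ 3.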

[18] = target: Delta-type opioid receptor (Mus musculus) (UniProt P32300)
[19] = Selectivity for mu receptor of guinea pig Ileum (GPI) and delta receptor of delta opioid receptor of mouse vas deferens (MVD) smooth muscle preparation; type: tissue-based
[20] = organism: Mus musculus; settings: Muscle tissue

T1 sequence (P33533 whole entry): as the sequence (P33533 whole entry, looked up) above

SMILES | Ki [1] [nM] | Max response [2] [%] | Ke [3] [nM] | Max response [4] [%] | Ki [5] [nM] | Ke [6] [nM] | Ki [7] [nM] | Ki [8] [nM] | Ki [9] [nM] | Selectivity ratio [10] | Selectivity ratio [11] | IC50 [12] [nM] | IC50 [13] [nM] | Selectivity ratio [14] | Ratio [15] | Ki [16] [nM] | Ratio [17] | Ke [18] [nM] | Selectivity ratio [19] | Ke [20] [nM]
Oc1ccc2c3c1O[C@H]1c4[nH]c5ccccc5c4C[C@@]4(O)[C@@H](C2)N(CC2CC2)CC[C@]314 [NALTRINDOLE] | 0.24 | 18 | 0.49 | 16 | 12.3 | 43 | 34.1 | 19.9 | 0.29 | – | – | – | – | – | – | – | – | – | – | –
Oc1ccc2c3c1OC1c4[nH]c5c(OCc6ccccc6)cccc5c4C[C@@]4(O)[C@@H](C2)N(CC2CC2)CC[C@]314 (stereo partly drawn) | 2.5 | – | 1.7 | – | 73.3 | – | 258 | 112 | 3.1 | 83 | 0.18 | 9500 | 1700 | 51 | 610 | 159 | – | – | – | –
Oc1ccc2c3c1OC1c4[nH]c5c(-c6ccccc6)cccc5c4C[C@@]4(O)[C@@H](C2)N(CC2CC2)CC[C@]314 (stereo partly drawn) | 0.46 | 37 | – | 35 | 51.4 | 310 | 312 | 89.9 | 2.1 | 149 | – | – | – | 59 | – | 124 | 4.2 | 1.8 | 172 | –
Oc1ccc2c3c1OC1c4[nH]c5cc(OCc6ccccc6)ccc5c4C[C@@]4(O)[C@@H](C2)N(CC2CC2)CC[C@]314 (stereo partly drawn) | 6.3 | 0 | – | 25 | 201 | – | 470 | 461 | 6.7 | 70 | – | – | – | 101 | 260 | 676 | – | – | – | 3.9
Oc1ccc2c3c1OC1c4[nH]c5cccc(-c6ccccc6)c5c4C[C@@]4(O)[C@@H](C2)N(CC2CC2)CC[C@]314 (stereo partly drawn) | 127 | 0 | 66 | 22 | 284 | 710 | 2970 | 435 | 52.4 | 57 | – | – | – | 29 | 16 | 1510 | 2.4 | – | 11 | –
Oc1ccc2c3c1OC1c4[nH]c5ccc(OCc6ccccc6)cc5c4C[C@@]4(O)[C@@H](C2)N(CC2CC2)CC[C@]314 (stereo partly drawn) | 1.7 | 24 | 4.8 | 35 | 14.9 | 560 | 82.1 | 85.8 | 4.4 | 19 | – | – | – | 18 | 210 | 81 | 2.8 | – | 117 | –
